Reference: ChEMBL document CHEMBL1158497, “Arylpyrrolizines as inhibitors of microsomal prostaglandin E2 synthase-1 (mPGES-1) or as dual inhibitors of mPGES-1 and 5-lipoxygenase (5-LOX)” (J Med Chem, 2009)
The source made the active and inactive calls. The rule behind the calls is not given here.

Assays:
[1] = molecular target: T1, Prostaglandin E synthase (Homo sapiens) (UniProt O14684); assay: Inhibition of mPGES1 in IL1-beta treated human A549 cell microsomal membrane assessed as residual enzyme activity at 10 uM after 1 min by measuring PGE2 level using RP-HPLC method relative to control; assay type: microsomes; settings: Microsome
T1 sequence (whole entry): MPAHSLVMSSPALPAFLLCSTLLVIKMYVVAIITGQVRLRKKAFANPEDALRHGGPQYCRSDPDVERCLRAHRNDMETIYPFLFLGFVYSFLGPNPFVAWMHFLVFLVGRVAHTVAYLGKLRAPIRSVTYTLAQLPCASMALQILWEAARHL
Outline: (§1)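 Cell-free assay using microsomes from A549 cells as the PGE2 synthase source. Compounds were tested at four concentrations (10 μM, 1 μM, 100 nM, 10 nM; 1 nM where needed) in 0.1% DMSO vehicle. Read-out was PGE2 level as a percentage of vehicle control, n=3-5, with ANOVA and Tukey HSD versus vehicle.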

[2] = Inhibition of 5-lipoxygenase in bovine polymorphonuclear leucocytes assessed as formation of LTB4 by HPLC method; assay type: cell-based; settings: Bos taurus
[3] = molecular target: T2, Prostaglandin E synthase (Homo sapiens, UniProt O14684); assay: Inhibition of mPGES1 in IL1-beta treated human A549 cell microsomal membrane assessed as residual enzyme activity after 1 min by measuring PGE2 level using RP-HPLC method; assay type: microsomes, Microsome; outline: as §1
T2 sequence (O14684 whole entry): T1 sequence (whole entry)

[4] = molecular target: T3, Prostaglandin G/H synthase 1 (Ovis aries) (UniProt P05979); assay: Inhibition of ovine COX1 assessed as residual enzyme activity at 30 uM preincubated for 5 mins by measuring 12-HHT level using HPLC method relative to control
T3 sequence (whole entry): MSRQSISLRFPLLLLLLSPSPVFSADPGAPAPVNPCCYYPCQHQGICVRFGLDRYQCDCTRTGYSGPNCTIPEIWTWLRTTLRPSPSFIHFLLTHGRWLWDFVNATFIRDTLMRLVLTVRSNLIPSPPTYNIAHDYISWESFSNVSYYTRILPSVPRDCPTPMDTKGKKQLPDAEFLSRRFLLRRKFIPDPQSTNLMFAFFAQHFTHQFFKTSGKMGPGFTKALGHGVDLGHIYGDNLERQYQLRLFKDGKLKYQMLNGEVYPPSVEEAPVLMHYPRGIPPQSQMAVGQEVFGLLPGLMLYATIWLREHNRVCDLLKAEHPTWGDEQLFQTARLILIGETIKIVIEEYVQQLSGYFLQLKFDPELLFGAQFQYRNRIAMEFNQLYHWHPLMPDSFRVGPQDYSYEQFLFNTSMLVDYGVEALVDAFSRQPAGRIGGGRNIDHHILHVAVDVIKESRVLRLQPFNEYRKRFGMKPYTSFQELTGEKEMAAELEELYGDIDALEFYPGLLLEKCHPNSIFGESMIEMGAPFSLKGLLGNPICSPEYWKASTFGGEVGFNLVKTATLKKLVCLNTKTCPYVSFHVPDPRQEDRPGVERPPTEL
Outline: (§2)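 Isolated COX-1 and COX-2 enzymes were each exposed to inhibitor at 30 μM in 0.1% DMSO vehicle. Activity was read as 12-HHT concentration as a percentage of vehicle control, n=3-5, with ANOVA and Tukey HSD versus vehicle.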

[5] = molecular target: T4, Prostaglandin G/H synthase 2 (Homo sapiens) (UniProt P35354); assay: Inhibition of human recombinant COX2 assessed as residual activity at 30 uM preincubated for 5 mins by measuring 12-HHT level using HPLC method relative to control; outline: as §2
T4 sequence (whole entry): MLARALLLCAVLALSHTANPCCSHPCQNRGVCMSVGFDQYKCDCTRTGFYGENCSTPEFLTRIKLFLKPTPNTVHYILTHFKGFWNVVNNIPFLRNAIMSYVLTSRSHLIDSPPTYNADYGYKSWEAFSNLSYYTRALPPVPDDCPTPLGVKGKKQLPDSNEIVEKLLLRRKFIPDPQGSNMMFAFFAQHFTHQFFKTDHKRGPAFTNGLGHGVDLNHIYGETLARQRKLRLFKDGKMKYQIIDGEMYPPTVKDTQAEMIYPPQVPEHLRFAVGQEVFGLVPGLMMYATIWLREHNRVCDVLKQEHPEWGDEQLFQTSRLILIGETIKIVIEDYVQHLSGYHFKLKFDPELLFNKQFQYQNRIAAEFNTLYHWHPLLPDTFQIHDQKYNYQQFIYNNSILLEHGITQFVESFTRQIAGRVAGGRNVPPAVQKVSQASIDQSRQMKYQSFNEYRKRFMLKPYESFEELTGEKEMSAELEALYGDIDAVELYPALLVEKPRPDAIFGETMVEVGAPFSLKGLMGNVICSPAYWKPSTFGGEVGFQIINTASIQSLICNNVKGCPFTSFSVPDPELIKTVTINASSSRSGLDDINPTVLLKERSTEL

[6] = molecular target: T2, Prostaglandin E synthase; assay: Inhibition of mPGES1 in IL1-beta treated human A549 cell microsomal membrane assessed as blockade of PGH2 to PGE2 conversion after 1 min; assay type: microsomes, Microsome; outline: as §1
[7] = Inhibition of rat mPGES1

Compound | Activity [1] [%] | IC50 [2] [µM] | IC50 [3] [µM] | Activity [4] | Activity [5] | IC50 [6] [µM] | IC50 [7] [µM]
CC1(C)Cc2c(-c3ccccc3)c(-c3ccc(Cl)cc3)c(Cc3nnn[nH]3)n2C1 | 27.9 | 0.5 | 3.9 | 37.4% | 46.5% | – | –
CC1(C)Cc2c(-c3ccccc3)c(-c3ccc4ccoc4c3)c(CC(=O)O)n2C1 | 42.1 | – | 6.2 | 94% | 75.8% | – | –
O=C(O)CCc1c(-c2ccc(Cl)cc2)c(-c2ccccc2)c2n1CCC2 | 20.8 | 1.9 | 1.8 | – | – | – | –
CC1(C)Cc2c(-c3ccccc3)c(-c3ccc(C(F)(F)F)cc3)c(CC(=O)O)n2C1 | 56.1 | 0.31 | – | – | – | – | –
CC1(C)Cc2c(-c3ccccc3)c(-c3ccc(C(C)(C)C)cc3)c(CC(=O)O)n2C1 | 53.8 | 0.18 | – | inactive | inactive | – | –
CC(C)c1ccc2c(c1)c(SC(C)(C)C)c(CC(C)(C)C(=O)O)n2Cc1ccc(Cl)cc1 | 22.5 | – | – | 19.5% | 56.7% | – | 3.2
O=C(O)Cc1c(-c2ccc(Cl)cc2)c(-c2ccccc2)c2n1CCC2 | 65.3 | 1.6 | – | – | – | – | –

Results, then the compound that gave them:

Activity [1] [%] | IC50 [2] [µM] | IC50 [3] [µM] | Activity [4] | Activity [5] | IC50 [6] [µM] | IC50 [7] [µM] | Compound
32.2 | 0.26 | 4.8 | 8.6% | 13.6% | – | – | Cc1ccc(S(=O)(=O)NC(=O)Cc2c(-c3ccc(Cl)cc3)c(-c3ccccc3)c3n2CC(C)(C)C3)cc1
44.9 | 0.18 | 6.7 | 12.4% | 53.7% | 6 | – | CC1(C)Cc2c(-c3ccccc3)c(-c3ccc(Cl)cc3)c(CC(=O)O)n2C1 [LICOFELONE]
58.8 | 1.5 | – | – | – | – | – | CC1(C)Cc2c(-c3ccccc3)c(-c3ccc([N+](=O)[O-])cc3)c(CC(=O)O)n2C1
63.1 | 0.23 | – | – | – | – | – | CC1(C)Cc2c(-c3ccccc3)c(-c3ccc(Cl)cc3)c(CC(=O)NS(C)(=O)=O)n2C1
23.2 | – | 2.1 | 29.2% | inactive | – | – | Cc1ccc(S(=O)(=O)NC(=O)CCc2c(-c3ccc(Cl)cc3)c(-c3ccccc3)c3n2CC(C)(C)C3)cc1
47.4 | – | 7.2 | 82.9% | inactive | – | – | CC1(C)Cc2c(-c3ccccc3)c(-c3ccc(Cl)cc3)c(CCC(=O)O)n2C1
38.5 | – | 5.9 | – | – | – | – | CCC1(CC)Cc2c(-c3ccccc3)c(-c3ccc(Cl)cc3)c(CC(=O)NS(C)(=O)=O)n2C1
28.7 | 0.25 | 4.5 | 25.8% | 43.4% | – | – | CC1(C)Cc2c(-c3ccccc3)c(-c3ccc(Cl)cc3)c(CC(=O)NS(=O)(=O)c3ccccc3)n2C1
